Measured values from ChEMBL document CHEMBL1833957, “P1-substituted symmetry-based human immunodeficiency virus protease inhibitors with potent antiviral activity against drug-resistant viruses” (J Med Chem, 2011).

These molecules were tested on Human immunodeficiency virus 1 (assay: Antiviral activity against wild type HIV1 pNL4-3 infected in human MT4 cells assessed as inhibition of virus-induced cell death after 5 days by MTT assay in presence of 50% human serum). Conditions: Human immunodeficiency virus 1, pNL4-3, MT4, 120 h.
Assay type: functional, organism-based

Point of comparison: COC(=O)N[C@H](C(=O)N[C@@H](Cc1ccccc1)C[C@H](O)[C@H](Cc1ccc(-c2ccc(C#N)nc2)cc1)NC(=O)[C@@H](NC(=O)OC)C(C)(C)C)C(C)(C)C, EC50 23 nM. Against it:
- COC(=O)N[C@H](C(=O)N[C@@H](Cc1ccccc1)C[C@H](O)[C@H](Cc1ccc(-c2ccccc2)cc1)NC(=O)[C@@H](NC(=O)OC)C(C)(C)C)C(C)(C)C — 4.1-fold higher, 95 nM
- COC(=O)N[C@H](C(=O)N[C@@H](Cc1ccccc1)C[C@H](O)[C@H](Cc1ccc(-c2ccc(O)cc2)cc1)NC(=O)[C@@H](NC(=O)OC)C(C)(C)C)C(C)(C)C — 3.1-fold higher, 71 nM
- COC(=O)N[C@H](C(=O)N[C@@H](Cc1ccccc1)C[C@H](O)[C@H](Cc1ccc(-c2cncnc2)cc1)NC(=O)[C@@H](NC(=O)OC)C(C)(C)C)C(C)(C)C — 2.5-fold higher, 58 nM
- COC(=O)N[C@H](C(=O)N[C@@H](Cc1ccccc1)C[C@H](O)[C@H](Cc1ccc(-c2cnccn2)cc1)NC(=O)[C@@H](NC(=O)OC)C(C)(C)C)C(C)(C)C — 6.6-fold higher, 151 nM

These molecules were tested on Human immunodeficiency virus 1 (assay: Antiviral activity against HIV1 A17 harboring protease L10F, V32I, M46I, I47V, Q58E and I84V mutant infected in human MT4 cells assessed as inhibition of virus-induced cell death after 5 days by MTT assay relative to wild type HIV1 pNL4-3). Conditions: not given.
Assay type: functional

Point of comparison: COC(=O)N[C@H](C(=O)N[C@H](Cc1ccc(-c2ccccn2)cc1)C[C@H](O)[C@H](Cc1ccccc1)NC(=O)[C@@H](N1CCN(Cc2cccc(C(C)(C)O)n2)C1=O)C(C)(C)C)C(C)(C)C, “fold change (FC)” value 3. Against it:
- COC(=O)N[C@H](C(=O)N[C@@H](Cc1ccccc1)C[C@H](O)[C@H](Cc1ccc(-c2ccccc2)cc1)NC(=O)[C@@H](NC(=O)OC)C(C)(C)C)C(C)(C)C — higher, 21
- COC(=O)N[C@H](C(=O)N[C@@H](Cc1ccccc1)C[C@H](O)[C@H](Cc1ccc(-c2ccc(O)cc2)cc1)NC(=O)[C@@H](NC(=O)OC)C(C)(C)C)C(C)(C)C — the same, 3
- COC(=O)N[C@H](C(=O)N[C@@H](Cc1ccccc1)C[C@H](O)[C@H](Cc1ccc(-c2cncnc2)cc1)NC(=O)[C@@H](NC(=O)OC)C(C)(C)C)C(C)(C)C — higher, 41
- COC(=O)N[C@H](C(=O)N[C@@H](Cc1ccccc1)C[C@H](O)[C@H](Cc1ccc(-c2ccc(C#N)nc2)cc1)NC(=O)[C@@H](NC(=O)OC)C(C)(C)C)C(C)(C)C — higher, 8
- COC(=O)N[C@H](C(=O)N[C@@H](Cc1ccccc1)C[C@H](O)[C@H](Cc1ccc(-c2cnccn2)cc1)NC(=O)[C@@H](NC(=O)OC)C(C)(C)C)C(C)(C)C — higher, 7
- Cc1cccc(C)c1OCC(=O)N[C@@H](Cc1ccccc1)[C@@H](O)C[C@H](Cc1ccccc1)NC(=O)[C@H](C(C)C)N1CCCNC1=O [LOPINAVIR] — higher, 59

These molecules were tested on Human immunodeficiency virus 1 (assay: (§1) Antiviral activity against HIV1 isolate 1 harboring protease L10I, E35D, N37D, M46I, I54V, G57R, L63P, A71V, T74P, I84V, L90M, I93L mutant infected in human MT4 cells assessed as inhibition of virus-induced cell death after 5 days by MTT assay relative to wild type HIV1 pNL4-3). Conditions: not given.
Assay type: functional

Point of comparison: COC(=O)N[C@H](C(=O)N[C@@H](Cc1ccccc1)C[C@H](O)[C@H](Cc1ccc(-c2ccc(C#N)nc2)cc1)NC(=O)[C@@H](NC(=O)OC)C(C)(C)C)C(C)(C)C, “fold change (FC)” value 16. Against it:
- COC(=O)N[C@H](C(=O)N[C@H](Cc1ccc(-c2ccccn2)cc1)C[C@H](O)[C@H](Cc1ccccc1)NC(=O)[C@@H](N1CCN(Cc2cccc(C(C)(C)O)n2)C1=O)C(C)(C)C)C(C)(C)C — higher, 57
- Cc1cccc(C)c1OCC(=O)N[C@@H](Cc1ccccc1)[C@@H](O)C[C@H](Cc1ccccc1)NC(=O)[C@H](C(C)C)N1CCCNC1=O [LOPINAVIR] — higher, 62

What follows are molecules tested on Human immunodeficiency virus 1 (assay: Antiviral activity against HIV1 B26 harboring protease L33F, K45I, M46I, I50V, A71V and V82F mutant infected in human MT4 cells assessed as inhibition of virus-induced cell death after 5 days by MTT assay relative to wild type HIV1 pNL4-3). Conditions: not given.
Assay type: functional

Point of comparison: COC(=O)N[C@H](C(=O)N[C@@H](Cc1ccccc1)C[C@H](O)[C@H](Cc1ccc(-c2ccc(C#N)nc2)cc1)NC(=O)[C@@H](NC(=O)OC)C(C)(C)C)C(C)(C)C, “fold change (FC)” value 12. Against it:
- COC(=O)N[C@H](C(=O)N[C@H](Cc1ccc(-c2ccccn2)cc1)C[C@H](O)[C@H](Cc1ccccc1)NC(=O)[C@@H](N1CCN(Cc2cccc(C(C)(C)O)n2)C1=O)C(C)(C)C)C(C)(C)C — lower, 7
- COC(=O)N[C@H](C(=O)N[C@@H](Cc1ccccc1)C[C@H](O)[C@H](Cc1ccc(-c2ccccc2)cc1)NC(=O)[C@@H](NC(=O)OC)C(C)(C)C)C(C)(C)C — the same, 12
- COC(=O)N[C@H](C(=O)N[C@@H](Cc1ccccc1)C[C@H](O)[C@H](Cc1ccc(-c2ccc(O)cc2)cc1)NC(=O)[C@@H](NC(=O)OC)C(C)(C)C)C(C)(C)C — lower, 3
- COC(=O)N[C@H](C(=O)N[C@@H](Cc1ccccc1)C[C@H](O)[C@H](Cc1ccc(-c2cncnc2)cc1)NC(=O)[C@@H](NC(=O)OC)C(C)(C)C)C(C)(C)C — higher, 74
- COC(=O)N[C@H](C(=O)N[C@@H](Cc1ccccc1)C[C@H](O)[C@H](Cc1ccc(-c2cnccn2)cc1)NC(=O)[C@@H](NC(=O)OC)C(C)(C)C)C(C)(C)C — lower, 4
- Cc1cccc(C)c1OCC(=O)N[C@@H](Cc1ccccc1)[C@@H](O)C[C@H](Cc1ccccc1)NC(=O)[C@H](C(C)C)N1CCCNC1=O [LOPINAVIR] — higher, 211

What follows are molecules tested on Human immunodeficiency virus 1 (assay: as §1, with “HIV1” for “HIV1 isolate 1”, “I13V, G16A, Q18H, L33F,” for “E35D,”, “G57R, Q61H,I62V,” for “G57R,”, “A71L, I72T, L76V, V77I, V82A, N88G,” for “A71V, T74P, I84V,”). Conditions: not given.
Assay type: functional

Point of comparison: COC(=O)N[C@H](C(=O)N[C@@H](Cc1ccccc1)C[C@H](O)[C@H](Cc1ccc(-c2ccc(C#N)nc2)cc1)NC(=O)[C@@H](NC(=O)OC)C(C)(C)C)C(C)(C)C, “fold change (FC)” value 3. Against it:
- COC(=O)N[C@H](C(=O)N[C@H](Cc1ccc(-c2ccccn2)cc1)C[C@H](O)[C@H](Cc1ccccc1)NC(=O)[C@@H](N1CCN(Cc2cccc(C(C)(C)O)n2)C1=O)C(C)(C)C)C(C)(C)C — lower, 2
- Cc1cccc(C)c1OCC(=O)N[C@@H](Cc1ccccc1)[C@@H](O)C[C@H](Cc1ccccc1)NC(=O)[C@H](C(C)C)N1CCCNC1=O [LOPINAVIR] — higher, 234

These molecules were tested on Human immunodeficiency virus 1 (assay: Antiviral activity against wild type HIV1 pNL4-3 infected in human MT4 cells assessed as inhibition of virus-induced cell death after 5 days by MTT assay). Conditions: Human immunodeficiency virus 1, pNL4-3, MT4, 120 h.
Assay type: functional, organism-based
Procedure, shortened: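 EC50 measured against wild-type virus in MT-4 cells, with no human serum added.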

Point of comparison: COC(=O)N[C@H](C(=O)N[C@@H](Cc1ccccc1)C[C@H](O)[C@H](Cc1ccc(-c2cnccn2)cc1)NC(=O)[C@@H](NC(=O)OC)C(C)(C)C)C(C)(C)C, EC50 54 nM. Against it:
- COC(=O)N[C@H](C(=O)N[C@@H](Cc1ccccc1)C[C@H](O)[C@H](Cc1ccc(-c2ccccc2)cc1)NC(=O)[C@@H](NC(=O)OC)C(C)(C)C)C(C)(C)C — 14-fold lower, 4 nM
- COC(=O)N[C@H](C(=O)N[C@@H](Cc1ccccc1)C[C@H](O)[C@H](Cc1ccc(-c2ccc(O)cc2)cc1)NC(=O)[C@@H](NC(=O)OC)C(C)(C)C)C(C)(C)C — 4.2-fold lower, 13 nM
- COC(=O)N[C@H](C(=O)N[C@@H](Cc1ccccc1)C[C@H](O)[C@H](Cc1ccc(-c2cncnc2)cc1)NC(=O)[C@@H](NC(=O)OC)C(C)(C)C)C(C)(C)C — 27-fold lower, 2 nM
- COC(=O)N[C@H](C(=O)N[C@@H](Cc1ccccc1)C[C@H](O)[C@H](Cc1ccc(-c2ccc(C#N)nc2)cc1)NC(=O)[C@@H](NC(=O)OC)C(C)(C)C)C(C)(C)C — 9-fold lower, 6 nM
